{"source": "ChEMBL document CHEMBL4304759", "about": "“Identifying Novel Anti-Osteoporosis Leads with a Chemotype-Assembly Approach” (J Med Chem, 2019)", "test_system": "BMDM", "experiment": "Anti-osteoporosis activity in C57BL/6 mouse bone marrow macrophages assessed as inhibition of M-CSF/RANKL-induced osteoclast differentiation supplemented with fresh medium containing compounds every 2 days for 5 measured post-last dose by TRAP staining based assay", "assay_type": "functional, cell-based", "conditions": "C57BL/6, BMDM, 5 days", "how_it_was_run": "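Mouse (C57BL/6, 6-week) BMMs were plated at 6×10³ cells/well with M-CSF 30 ng/mL overnight, then given complete α-MEM with M-CSF and GST-rRANKL 100 ng/mL plus compound at varied concentrations, refreshed every 2 days. At day 5 cells were fixed in 4% paraformaldehyde and TRAcP-stained; TRAcP+ cells with >3 nuclei were counted.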"}
{"smiles": "Cc1cc(NC(=O)Cn2cc(-c3ccc(F)cc3)nn2)no1", "values": [{"measurement": "IC50", "result": "> 30000", "unit": "nM"}]}
{"smiles": "CCOC(=O)c1sc(NC(=O)Cn2cc(-c3cccs3)nn2)nc1C", "values": [{"measurement": "IC50", "result": 20, "unit": "nM"}]}
{"smiles": "Cc1csc(NC(=O)Cn2cc(-c3ccc(F)cc3)nn2)n1", "values": [{"measurement": "IC50", "result": 250, "unit": "nM"}]}
{"smiles": "CCOC(=O)c1sc(NC(=O)Cn2cc(-c3ccc(OC)cc3)nn2)nc1C", "values": [{"measurement": "IC50", "result": 2330, "unit": "nM"}]}
{"smiles": "Cc1cc(NC(=O)Cn2cc(-c3ccc(Cl)cc3)nn2)no1", "values": [{"measurement": "IC50", "result": 1910, "unit": "nM"}]}
{"smiles": "Cc1cc(NC(=O)Cn2cc(-c3cccc(Cl)c3)nn2)no1", "values": [{"measurement": "IC50", "result": "> 30000", "unit": "nM"}]}
{"smiles": "Cc1csc(NC(=O)Cn2cc(-c3ccncc3)nn2)n1", "values": [{"measurement": "IC50", "result": 100, "unit": "nM"}]}
{"smiles": "CCOC(=O)c1sc(NC(=O)Cn2cc(-c3ccc(Cl)cc3)nn2)nc1C", "values": [{"measurement": "IC50", "result": 180, "unit": "nM"}]}
{"smiles": "Cc1ccc(-c2csc(NC(=O)c3ccc(C)o3)n2)cc1", "values": [{"measurement": "IC50", "result": 4030, "unit": "nM"}]}
{"smiles": "COc1cccc(-c2cn(-c3ccc(C(F)(F)F)cc3)nc2C(=O)NC2CCCCC2)c1", "values": [{"measurement": "IC50", "result": "> 30000", "unit": "nM"}]}
{"smiles": "O=C(Cn1cc(-c2ccc([N+](=O)[O-])cc2)nn1)Nc1nc2ccccc2s1", "values": [{"measurement": "IC50", "result": 3280, "unit": "nM"}]}
{"smiles": "COc1ccc(-c2cn(CC(=O)Nc3cc(C)on3)nn2)cc1", "values": [{"measurement": "IC50", "result": "> 30000", "unit": "nM"}]}
{"smiles": "Cc1csc(NC(=O)Cn2cc(-c3ccc(C(=O)O)cc3)nn2)n1", "values": [{"measurement": "IC50", "result": "> 30000", "unit": "nM"}]}
{"smiles": "O=C(NCc1ccco1)c1cc2ccccc2c(=O)o1", "values": [{"measurement": "IC50", "result": 4240, "unit": "nM"}]}
{"smiles": "Cc1csc(NC(=O)Cn2cc(-c3cccs3)nn2)n1", "values": [{"measurement": "IC50", "result": 40, "unit": "nM"}]}
{"smiles": "O=C(C1=C(O)C(=O)N(CCCn2ccnc2)[C@@H]1c1cccc(O)c1)c1ccc2c(c1)OCCO2", "values": [{"measurement": "IC50", "result": 2700, "unit": "nM"}]}
{"smiles": "CCCN1C(=O)c2ccc(C(=O)Nc3nccs3)cc2C1=O", "values": [{"measurement": "IC50", "result": 10000, "unit": "nM"}]}
{"smiles": "O=C(Cn1cc(-c2ccc(Cl)cc2)nn1)Nc1nccs1", "values": [{"measurement": "IC50", "result": 1100, "unit": "nM"}]}
{"smiles": "Cc1cc(NC(=O)Cn2cc(-c3ccc([N+](=O)[O-])cc3)nn2)no1", "values": [{"measurement": "IC50", "result": 1220, "unit": "nM"}]}
{"smiles": "CCOC(=O)c1sc(NC(=O)Cn2cc(-c3ccccc3Cl)nn2)nc1C", "values": [{"measurement": "IC50", "result": 130, "unit": "nM"}]}
{"smiles": "COC(=O)c1ccc(-c2cn(CC(=O)Nc3cc(C)on3)nn2)cc1", "values": [{"measurement": "IC50", "result": "> 30000", "unit": "nM"}]}
{"smiles": "Cc1nc(NC(=O)/C=C/c2ccc3c(c2)OCO3)sc1C", "values": [{"measurement": "IC50", "result": 8110, "unit": "nM"}]}
{"smiles": "CCOC(=O)c1sc(NC(=O)Cn2cc(-c3ccc([N+](=O)[O-])cc3)nn2)nc1C", "values": [{"measurement": "IC50", "result": 1840, "unit": "nM"}]}
{"smiles": "Nc1cccc(-c2cn(CC(=O)Nc3nccs3)nn2)c1", "values": [{"measurement": "IC50", "result": 1270, "unit": "nM"}]}
{"smiles": "Cc1cc(NC(=O)Cn2cc(-c3ccccc3Cl)nn2)no1", "values": [{"measurement": "IC50", "result": "> 30000", "unit": "nM"}]}
{"smiles": "CCOc1cc(C(=O)Nc2nccs2)cc(OCC)c1OCC", "values": [{"measurement": "IC50", "result": 6750, "unit": "nM"}]}
{"smiles": "CC(C)Oc1ccccc1C(=O)Nc1nccs1", "values": [{"measurement": "IC50", "result": 12600, "unit": "nM"}]}
{"smiles": "CCOC(=O)c1sc(NC(=O)Cn2cc(-c3ccc(C#N)cc3)nn2)nc1C", "values": [{"measurement": "IC50", "result": 310, "unit": "nM"}]}
{"smiles": "COC(=O)c1ccc(-c2cn(CC(=O)Nc3nc4ccccc4s3)nn2)cc1", "values": [{"measurement": "IC50", "result": "> 30000", "unit": "nM"}]}
{"smiles": "O=C(Cn1cc(-c2cccs2)nn1)Nc1nccs1", "values": [{"measurement": "IC50", "result": "> 30000", "unit": "nM"}]}
{"smiles": "CCOC(=O)c1sc(NC(=O)Cn2cc(-c3ccncc3)nn2)nc1C", "values": [{"measurement": "IC50", "result": 120, "unit": "nM"}]}
{"smiles": "Nc1cccc(-c2cn(CC(=O)Nc3nc4ccccc4s3)nn2)c1", "values": [{"measurement": "IC50", "result": 1110, "unit": "nM"}]}
{"smiles": "CCOC(=O)c1ccccc1SCC(=O)Nc1nccs1", "values": [{"measurement": "IC50", "result": 3980, "unit": "nM"}]}
{"smiles": "COc1cccc(-c2cn(-c3ccc(C(F)(F)F)cc3)nc2C(=O)N2CCc3ccccc3C2)c1", "values": [{"measurement": "IC50", "result": "> 30000", "unit": "nM"}]}
{"smiles": "N#Cc1ccc(-c2cn(CC(=O)Nc3nc4ccccc4s3)nn2)cc1", "values": [{"measurement": "IC50", "result": "> 30000", "unit": "nM"}]}
{"smiles": "COC(=O)c1ccc(-c2cn(CC(=O)Nc3nc(C)cs3)nn2)cc1", "values": [{"measurement": "IC50", "result": "> 30000", "unit": "nM"}]}
{"smiles": "O=C(Cn1cc(-c2ccc(Cl)cc2)nn1)Nc1nc2ccccc2s1", "values": [{"measurement": "IC50", "result": 130, "unit": "nM"}]}
{"smiles": "O=C(Cn1cc(-c2ccc(F)cc2)nn1)Nc1nccs1", "values": [{"measurement": "IC50", "result": 190, "unit": "nM"}]}
{"smiles": "O=C(Cn1cc(-c2ccc([N+](=O)[O-])cc2)nn1)Nc1nccs1", "values": [{"measurement": "IC50", "result": 1040, "unit": "nM"}]}
{"smiles": "N#Cc1ccc(-c2cn(CC(=O)Nc3nccs3)nn2)cc1", "values": [{"measurement": "IC50", "result": 270, "unit": "nM"}]}
{"smiles": "O=C(Nc1nc2ccccc2s1)c1cc2ccccc2c(=O)o1", "values": [{"measurement": "IC50", "result": 5130, "unit": "nM"}]}
{"smiles": "O=C(Cn1cc(-c2ccccc2Cl)nn1)Nc1nccs1", "values": [{"measurement": "IC50", "result": 60, "unit": "nM"}]}
{"smiles": "O=C(Cn1cc(-c2ccc(F)cc2)nn1)Nc1nc2ccccc2s1", "values": [{"measurement": "IC50", "result": "> 30000", "unit": "nM"}]}
{"smiles": "COc1cccc(-c2cn(-c3ccc(C(F)(F)F)cc3)nc2C(=O)N2CCN(c3ncccn3)CC2)c1", "values": [{"measurement": "IC50", "result": "> 30000", "unit": "nM"}]}
{"smiles": "CCCn1c(=O)c(C(=O)Nc2nccs2)c(O)c2ccccc21", "values": [{"measurement": "IC50", "result": 3980, "unit": "nM"}]}
{"smiles": "Cc1csc(NC(=O)Cn2cc(-c3ccccc3Cl)nn2)n1", "values": [{"measurement": "IC50", "result": 1240, "unit": "nM"}]}
{"smiles": "COc1cccc(-c2cn(-c3ccc(C(F)(F)F)cc3)nc2C(=O)NCCCN(C)C)c1", "values": [{"measurement": "IC50", "result": "> 30000", "unit": "nM"}]}
{"smiles": "COc1cccc(OC)c1C(=O)Nc1nc(C)c(C(C)=O)s1", "values": [{"measurement": "IC50", "result": 2140, "unit": "nM"}]}
{"smiles": "COc1ccc(-c2cn(CC(=O)Nc3nc(C)cs3)nn2)cc1", "values": [{"measurement": "IC50", "result": 3890, "unit": "nM"}]}
{"smiles": "O=C(Cn1cc(-c2cccs2)nn1)Nc1nc2ccccc2s1", "values": [{"measurement": "IC50", "result": 21400, "unit": "nM"}]}
{"smiles": "Cc1cnc(NC(=O)c2ccc3c(c2)OCO3)s1", "values": [{"measurement": "IC50", "result": "> 30000", "unit": "nM"}]}
{"smiles": "O=C(Cn1cc(-c2ccncc2)nn1)Nc1nc2ccccc2s1", "values": [{"measurement": "IC50", "result": 50, "unit": "nM"}]}
{"smiles": "Cc1cc(NC(=O)Cn2cc(-c3cccs3)nn2)no1", "values": [{"measurement": "IC50", "result": "> 30000", "unit": "nM"}]}
{"smiles": "C#Cc1ccc(-c2cn(CC(=O)Nc3cc(C)on3)nn2)cc1", "values": [{"measurement": "IC50", "result": "> 30000", "unit": "nM"}]}
{"smiles": "CCOC(=O)c1sc(NC(=O)Cn2cc(-c3ccc(F)cc3)nn2)nc1C", "values": [{"measurement": "IC50", "result": 660, "unit": "nM"}]}
{"smiles": "Cc1csc(NC(=O)Cn2cc(-c3ccc([N+](=O)[O-])cc3)nn2)n1", "values": [{"measurement": "IC50", "result": 190, "unit": "nM"}]}
{"smiles": "Cc1cc(NC(=O)Cn2cc(-c3ccncc3)nn2)no1", "values": [{"measurement": "IC50", "result": 430, "unit": "nM"}]}
{"smiles": "O=C(Cn1cc(-c2ccccc2Cl)nn1)Nc1nc2ccccc2s1", "values": [{"measurement": "IC50", "result": "> 30000", "unit": "nM"}]}
{"smiles": "Cc1csc(NC(=O)Cn2cc(-c3ccc(Cl)cc3)nn2)n1", "values": [{"measurement": "IC50", "result": 520, "unit": "nM"}]}
{"smiles": "Cc1csc(NC(=O)Cn2cc(-c3cccc(N)c3)nn2)n1", "values": [{"measurement": "IC50", "result": 250, "unit": "nM"}]}
{"smiles": "N#Cc1ccc(C(=O)Nc2nccs2)cc1", "values": [{"measurement": "IC50", "result": "> 30000", "unit": "nM"}]}
{"smiles": "COc1ccc(-c2cn(CC(=O)Nc3nccs3)nn2)cc1", "values": [{"measurement": "IC50", "result": 510, "unit": "nM"}]}
{"smiles": "Cc1ccc(-c2csc(NCc3ccc(C)o3)n2)cc1", "values": [{"measurement": "IC50", "result": 1190, "unit": "nM"}]}
{"smiles": "C#Cc1ccc(-c2cn(CC(=O)Nc3nccs3)nn2)cc1", "values": [{"measurement": "IC50", "result": "> 30000", "unit": "nM"}]}
{"smiles": "O=C(Cn1cc(-c2cccc(Cl)c2)nn1)Nc1nccs1", "values": [{"measurement": "IC50", "result": "> 30000", "unit": "nM"}]}
{"smiles": "O=C(c1cc2ccccc2s1)N1CCOCC1", "values": [{"measurement": "IC50", "result": 3150, "unit": "nM"}]}
{"smiles": "COc1ccc(-c2cn(CC(=O)Nc3nc4ccccc4s3)nn2)cc1", "values": [{"measurement": "IC50", "result": 1330, "unit": "nM"}]}
{"smiles": "Cc1cc(NC(=O)Cn2cc(-c3ccc(C#N)cc3)nn2)no1", "values": [{"measurement": "IC50", "result": 9320, "unit": "nM"}]}
